Measurements gathered from unrelated publications.
Lines come from different studies, so protocols differ.
Target: Serine/threonine-protein kinase SIK2 (SIK2, Homo sapiens, UniProt Q9H0K1)

C=CC(=O)N1CCC(C(=O)NCC(=O)N2CCN(c3nc(-c4cnc(N)nc4C(F)F)nc(N4CCOCC4)n3)CC2)CC1 — remaining binding (binding, competition with immobilised ligand; 1 µM): 96%
Cc1cnn2ncc(-c3ccnc(N(C)C)n3)c2c1 — remaining binding (binding; 1 µM): 100%
c1cncc(-c2cccc(Nc3nccc(NC4CCCCC4)n3)c2)c1 — remaining binding (binding, competition with immobilised ligand; 10 µM): 73%
FC(F)(F)Oc1cccc(-c2cnc3ccc(-c4ccncc4)nn23)c1 — remaining binding (binding, competition with immobilised ligand; 5 µM): 52%
CCC(=N\O)/C(C)=C/c1ccc(F)cc1 — remaining binding (cell-free assay, competition with immobilised ligand; 1 µM): 100%
O=C(c1ccc(Nc2ncc(Cl)c(-c3cc4ccccc4s3)n2)cc1)N1CCC(N2CCCC2)CC1 — remaining binding (binding, competition with immobilised ligand; 1 µM): 27%
CN(CCCC(F)(F)F)c1nccc(-c2cnn3ncccc23)n1 — remaining binding (binding; 1 µM): 99%
CNC(=O)c1ccc(Nc2ncc(C(F)(F)F)c(NCc3nccnc3N(C)S(C)(=O)=O)n2)cc1 — remaining binding (cell-free assay, competition with immobilised ligand; 0.1 µM): 100%
O=C(NCC1CCOCC1)c1n[nH]cc1NC(=O)c1c(F)cccc1F — remaining binding (binding, competition with immobilised ligand; 1 µM): 83%
CNCc1ccccc1-c1csc([C@H](C)Nc2nc(C)nc3cc(OC)c(OC)cc23)c1 — remaining binding (cell-free assay, competition with immobilised ligand; 1 µM): 100%
Cc1cnc(Nc2ccc(C(=O)N3CCC(N4CCCC4)CC3)cc2)nc1-c1cc2ccccc2s1 — remaining binding (binding, competition with immobilised ligand; 1 µM): 16%
COc1cc(-c2cn(C3CCc4c(F)cccc4N(CC(F)(F)F)C3=O)nn2)ccc1-n1cnc(C)c1 (stereo not shown) — remaining binding (cell-free assay, competition with immobilised ligand; 1 µM): 100%
CN(c1nccc(-c2cnn3ncccc23)n1)C1CC1 — remaining binding (binding; 1 µM): 100%
CN1CCN(c2cnc3c(C4CCN(C(=O)c5ccc(OC(F)(F)F)cc5N)CC4)ncnc3c2)CC1 — remaining binding (cell-free assay, competition with immobilised ligand; 1 µM): 100%
CN(C)c1ncc(F)c(-c2cnn3ncccc23)n1 — remaining binding (binding; 1 µM): 100%
CCN1CCN(Cc2ccc(C(=O)Nc3ccc(C)c(Oc4ccc5c(c4)CC(=O)N5)c3)cc2C(F)(F)F)CC1 — remaining binding (binding, competition with immobilised ligand; 1 µM): 80%
CN(C)c1nccc(-c2cnn3ncccc23)n1 — remaining binding (binding; 1 µM): 100%
O=C(NCCCN1CCOCC1)c1ccc(Nc2ncc(Cl)c(-c3ccc(Cl)s3)n2)cc1 — remaining binding (binding, competition with immobilised ligand; 1 µM): 37%
CC1CCCN1c1nccc(-c2cnn3ncccc23)n1 (stereo not shown) — remaining binding (binding; 1 µM): 90%
COc1cnc(Nc2cccc(S(N)(=O)=O)c2)nc1N1CCN(c2ccccc2)C(=O)C1 — remaining binding (binding, competition with immobilised ligand; 1 µM): 92%
CC(C)CC(=O)N1CCc2nc(-c3ccc(Br)cc3)nc(N(C)Cc3ccccc3)c2C1 — remaining binding (cell-free assay, competition with immobilised ligand; 0.1 µM): 100%
N[C@@H]1CCN(c2nccc(-c3cnn4ncccc34)n2)C1 — remaining binding (binding; 1 µM): 100%
